Laboratory results taken from ChEMBL document CHEMBL4138319, “Discovery, Synthesis, Pharmacological Profiling, and Biological Characterization of Brintonamides A-E, Novel Dual Protease and GPCR Modulators from a Marine Cyanobacterium” (J Med Chem, 2018).
Active and inactive are the calls of the source. The rule behind the calls is not given here. Square brackets hold non-standard residues; d marks the D form. Peptide text beside a SMILES is read from it. * marks the point of attachment. ξ: configuration not given here. X4 = CC[C@H](C)[C@@H](OC(=O)[C@H](Cc1ccccc1)N(C)C)C(=O)*; X3 = CC[C@H](C)[C@@H](OC(=O)/C=C\c1ccccc1)C(=O)*; X5 = CC[C@H](C)[C@@H](OC(=O)C#Cc1ccccc1)C(=O)*; X2 = CC[C@H](C)[C@@H](OC(=O)CCc1ccccc1)C(=O)*; Hmp(2R,3S) = CC[C@H](C)[C@@H](O)C(=O)O; dNMeF = CN[C@H](Cc1ccccc1)C(=O)O; NMeL = CN[C@@H](CC(C)C)C(=O)O; dHiv = CC(C)[C@@H](O)C(=O)O; ξD = NC(CC(=O)O)C(=O)O

Assays:
Kallikrein-7 [1] = molecular target: T1, Kallikrein-7 (Homo sapiens, UniProt P49862); assay: Inhibition of kallikrein 7 (unknown origin) by fluorescence assay
Summary of the method: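 Protease panel screen: 10-dose titrations, 3-fold serial dilution from 100 μM, singlet. Protease activity is followed as the time-course rise in fluorescence from a labeled peptide substrate, and the initial linear slope (signal/min) is analysed.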
Target sequence in this assay (P49862 whole entry): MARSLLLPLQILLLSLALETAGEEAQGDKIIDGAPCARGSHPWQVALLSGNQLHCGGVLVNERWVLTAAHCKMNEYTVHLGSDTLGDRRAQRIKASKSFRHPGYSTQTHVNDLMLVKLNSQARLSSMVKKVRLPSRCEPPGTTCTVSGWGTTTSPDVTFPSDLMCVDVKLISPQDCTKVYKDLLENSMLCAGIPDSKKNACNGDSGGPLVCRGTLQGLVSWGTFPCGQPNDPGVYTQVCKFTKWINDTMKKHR

Caspase-14 = molecular target: T2, Caspase-14 (Homo sapiens, UniProt P31944); assay: Inhibition of human caspase 14 using Ac-WEHD-AMC fluorogenic peptide as substrate by fluorescence assay
T2 sequence (P31944 whole entry): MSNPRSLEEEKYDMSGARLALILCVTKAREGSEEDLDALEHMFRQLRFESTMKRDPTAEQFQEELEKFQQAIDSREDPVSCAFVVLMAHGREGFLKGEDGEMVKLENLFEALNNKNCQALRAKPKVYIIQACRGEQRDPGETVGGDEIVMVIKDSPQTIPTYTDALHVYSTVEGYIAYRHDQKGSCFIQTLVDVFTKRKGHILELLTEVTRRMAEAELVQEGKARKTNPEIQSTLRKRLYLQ
Summary of the method: (§1)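 Activity followed as a time course of rising fluorescence from a fluorescently labelled peptide substrate. The initial linear slope (signal/min) was used.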

MDA-MB-231 [2] = assay: Antiproliferative activity against human MDA-MB-231 cells after 48 hrs by MTT assay; format: functional, cell-based
Summary of the method: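 MDA-MB-231 cells are grown in DMEM with 10% FBS and seeded at 10,000 cells/well for 24 h. Cells are then exposed to graded compound concentrations or DMSO for 48 h. Viability is measured by MTT.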

[3] = molecular target: Atypical chemokine receptor 3 (Homo sapiens, UniProt P25106); assay: Agonist activity at human CXCR7 expressed in CHOK1 cells assessed as induction of beta-arrestin recruitment by chemiluminescence method; format: functional, cell-based
Atypical chemokine receptor 3, sequence (P25106 whole entry, the tested form may be a part): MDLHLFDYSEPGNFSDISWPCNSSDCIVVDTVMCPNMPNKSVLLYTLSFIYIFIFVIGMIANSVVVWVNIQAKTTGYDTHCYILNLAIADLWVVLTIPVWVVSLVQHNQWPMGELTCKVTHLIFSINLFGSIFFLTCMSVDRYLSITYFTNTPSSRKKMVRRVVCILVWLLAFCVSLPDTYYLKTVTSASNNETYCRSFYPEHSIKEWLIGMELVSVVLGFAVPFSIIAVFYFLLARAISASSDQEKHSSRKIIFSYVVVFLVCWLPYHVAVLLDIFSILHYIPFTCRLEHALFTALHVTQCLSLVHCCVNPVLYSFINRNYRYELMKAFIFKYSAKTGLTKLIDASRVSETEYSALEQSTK
Summary of the method: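 PathHunter β-arrestin enzyme-fragment complementation assay in cells stably co-expressing ProLink-tagged GPCR and enzyme-acceptor-tagged β-arrestin. Sample is added to cells and incubated 90 or 180 min at 37 °C or room temperature, with 1% final vehicle. Detection reagent is added for 1 h at room temperature and chemiluminescence is read. % activity is taken relative to vehicle and maximal control ligand. Dose-response: 10 points, 3-fold dilutions from 20 μM, in duplicate.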

[4] = molecular target: Somatostatin receptor type 3 (Homo sapiens, UniProt P32745); assay: Antagonist activity at human SSTR3 expressed in HEK293 cells assessed as [Tyr1]-somatostatin 14-induced beta-arrestin recruitment pre-incubated for 30 mins before [Tyr1]-somatostatin 14 stimulation for 90 or 180 mins by chemiluminescence method; format: functional, cell-based
Somatostatin receptor type 3, sequence (P32745 whole entry): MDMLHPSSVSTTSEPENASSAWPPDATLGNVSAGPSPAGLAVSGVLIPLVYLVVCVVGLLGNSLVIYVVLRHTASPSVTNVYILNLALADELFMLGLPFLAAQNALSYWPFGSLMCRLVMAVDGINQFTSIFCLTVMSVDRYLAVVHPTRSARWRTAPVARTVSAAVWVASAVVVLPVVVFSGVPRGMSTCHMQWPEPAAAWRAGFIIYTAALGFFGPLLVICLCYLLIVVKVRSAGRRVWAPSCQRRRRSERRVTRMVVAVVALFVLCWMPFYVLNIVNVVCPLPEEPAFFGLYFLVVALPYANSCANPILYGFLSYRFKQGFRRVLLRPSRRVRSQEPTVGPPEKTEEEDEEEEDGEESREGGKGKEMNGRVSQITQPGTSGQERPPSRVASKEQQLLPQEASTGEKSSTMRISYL
Summary of the method: (§2)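 PathHunter β-arrestin complementation assay, antagonist mode. Cells co-express ProLink-tagged GPCR and enzyme-acceptor-tagged β-arrestin and are pre-incubated with sample for 30 min at 37 °C or room temperature. Dose-response: 10 points, 3-fold dilutions from 20 μM, in duplicate.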

[5] = molecular target: T3, C-C chemokine receptor type 10 (Homo sapiens, UniProt P46092); assay: Antagonist activity at human CCR10 expressed in human U2OS cells assessed as inhibition of CCL27-induced beta-arrestin recruitment pre-incubated for 30 mins before CCL27 stimulation for 90 or 180 mins by chemiluminescence method; format: functional, cell-based; summary of the method: as §2
T3 sequence (P46092 whole entry): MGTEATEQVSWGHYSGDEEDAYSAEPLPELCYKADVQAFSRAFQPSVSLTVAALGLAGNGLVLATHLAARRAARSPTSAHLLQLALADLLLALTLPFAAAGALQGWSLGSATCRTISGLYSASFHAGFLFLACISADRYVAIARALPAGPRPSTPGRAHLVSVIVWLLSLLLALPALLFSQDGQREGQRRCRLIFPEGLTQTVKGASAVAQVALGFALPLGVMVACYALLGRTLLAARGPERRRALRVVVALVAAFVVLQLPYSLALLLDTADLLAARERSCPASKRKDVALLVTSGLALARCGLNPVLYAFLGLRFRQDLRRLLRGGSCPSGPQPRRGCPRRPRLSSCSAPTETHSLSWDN

Oxytocin receptor = molecular target: T4, Oxytocin receptor (Homo sapiens, UniProt P30559); assay: Antagonist activity at human OXTR expressed in CHOK1 cells assessed as oxytocin-induced beta-arrestin recruitment pre-incubated for 30 mins before oxytocin stimulation for 90 or 180 mins by chemiluminescence method; format: functional, cell-based; summary of the method: as §2
T4 sequence (P30559 whole entry): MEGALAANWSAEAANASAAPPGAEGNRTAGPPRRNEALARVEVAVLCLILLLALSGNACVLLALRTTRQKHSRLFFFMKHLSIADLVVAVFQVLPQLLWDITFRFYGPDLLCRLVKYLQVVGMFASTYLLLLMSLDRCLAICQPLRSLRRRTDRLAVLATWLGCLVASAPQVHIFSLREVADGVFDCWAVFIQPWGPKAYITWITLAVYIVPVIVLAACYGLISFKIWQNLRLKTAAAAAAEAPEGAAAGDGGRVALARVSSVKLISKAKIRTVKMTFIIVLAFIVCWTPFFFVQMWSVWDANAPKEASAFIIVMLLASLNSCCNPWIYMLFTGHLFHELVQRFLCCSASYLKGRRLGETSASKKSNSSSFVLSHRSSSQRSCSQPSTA

Kallikrein-7 [6] = molecular target: T1, Kallikrein-7; assay: Inhibition of kallikrein 7 (unknown origin) using fluorescently labeled peptide substrate by fluorescence assay
Summary of the method: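 KLK7 follow-up: 10-dose titrations, 3-fold serial dilution from 100 μM, in duplicate, with gabexate mesylate as positive control. Fluorescence from the labeled peptide substrate is monitored over time, and the initial linear slope (signal/min) is used to derive IC50.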
Target sequence in this assay (P49862 30-253 limits assumed): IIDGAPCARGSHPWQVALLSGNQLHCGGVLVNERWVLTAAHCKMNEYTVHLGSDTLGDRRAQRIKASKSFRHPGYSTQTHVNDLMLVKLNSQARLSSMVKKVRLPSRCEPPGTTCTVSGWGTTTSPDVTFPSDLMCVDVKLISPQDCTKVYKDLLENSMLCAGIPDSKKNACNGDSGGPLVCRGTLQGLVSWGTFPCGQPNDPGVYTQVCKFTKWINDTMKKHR

Substance-K receptor = molecular target: T5, Substance-K receptor (Homo sapiens, UniProt P21452); assay: Antagonist activity at human TACR2 expressed in CHOK1 cells assessed as substance P-induced beta-arrestin recruitment pre-incubated for 30 mins before substance P stimulation for 90 or 180 mins by chemiluminescence method; format: functional, cell-based; summary of the method: as §2
T5 sequence (P21452 whole entry): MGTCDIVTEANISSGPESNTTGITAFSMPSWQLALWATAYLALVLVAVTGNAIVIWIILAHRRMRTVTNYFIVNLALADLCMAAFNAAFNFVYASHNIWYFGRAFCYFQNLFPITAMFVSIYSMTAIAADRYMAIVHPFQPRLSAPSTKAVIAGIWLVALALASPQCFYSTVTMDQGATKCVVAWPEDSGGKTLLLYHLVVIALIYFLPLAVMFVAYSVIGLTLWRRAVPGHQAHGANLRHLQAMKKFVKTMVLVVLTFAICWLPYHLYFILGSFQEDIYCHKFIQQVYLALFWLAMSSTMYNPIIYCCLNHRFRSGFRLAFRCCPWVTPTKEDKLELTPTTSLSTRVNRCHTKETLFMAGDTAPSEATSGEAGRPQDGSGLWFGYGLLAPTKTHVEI

MDA-MB-231 [7] = assay: Antiproliferative activity against human MDA-MB-231 cells assessed as reduction in cell viability at 32 uM after 48 hrs by MTT assay; format: functional
Summary of the method: (§3)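 MDA-MB-231 cells seeded at 10,000 cells/well in DMEM with 10% FBS and left 24 h, then exposed to compound or DMSO solvent control for 48 h. Viability read by MTT, compared with solvent control.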

MDA-MB-231 [8] = assay: Antiproliferative activity against human MDA-MB-231 cells assessed as reduction in cell viability at 100 uM after 48 hrs by MTT assay; format: functional; summary of the method: as §3
Kallikrein-7 [9] = molecular target: T1, Kallikrein-7; assay: Mixed type inhibition of kallikrein 7 (unknown origin) using fluorescently labeled peptide substrate by fluorescence assay based Michaelis-Menten kinetic plot analysis
Target sequence in this assay (P49862 30-253 limits assumed): as the sequence (P49862 30-253 limits assumed) above

Chymase = molecular target: T6, Chymase (Homo sapiens, UniProt P23946); assay: Inhibition of chymase (unknown origin) by fluorescence assay; summary of the method: as §1
T6 sequence (P23946 whole entry): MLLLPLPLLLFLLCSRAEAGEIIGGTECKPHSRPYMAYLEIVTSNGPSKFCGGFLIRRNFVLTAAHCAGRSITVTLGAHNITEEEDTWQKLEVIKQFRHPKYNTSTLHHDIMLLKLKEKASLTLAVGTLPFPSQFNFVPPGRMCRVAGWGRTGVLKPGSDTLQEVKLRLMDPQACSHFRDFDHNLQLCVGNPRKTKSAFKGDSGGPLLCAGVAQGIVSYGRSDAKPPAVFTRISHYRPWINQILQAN

MDA-MB-231 [10] = assay: Antimigratory activity against human MDA-MB-231 cells at 10 uM after 48 hrs by transwell migration assay relative to control; format: functional
[11] = Inhibition of chymotrypsin (unknown origin) by fluorescence assay; set-up: species or system Homo sapiens
[12] = Homo sapiens, MDA-MB-231, 48 h, read-out: IC50

SMILES | IC50 (Kallikrein-7 [1]) | IC50 (Caspase-14) | IC50 (MDA-MB-231 [2]; mda-mb-231) | EC50 [3] | IC50 [4] | IC50 [5] | IC50 (Oxytocin receptor) | inhibition (Kallikrein-7 [6]) | IC50 (Substance-K receptor) | Activity (MDA-MB-231 [7]) | IC50 (MDA-MB-231 [2]; [12]) | Activity (MDA-MB-231 [8]) | inhibition (Kallikrein-7 [9]) | IC50 (Chymase) | Activity (MDA-MB-231 [10]) | IC50 [11]
CCOC(=O)c1ccc(OC(=O)CCCCCNC(=N)N)cc1 | 20.4 µM |  |  |  |  |  |  |  |  |  |  |  |  |  |  | 
CC[C@H](C)[C@H](N)C(=O)N[C@@H](CCC(=O)O)C(=O)N[C@H](C(=O)NC(C=O)CC(=O)O)[C@@H](C)O (some centres not stated) (H-IET[ξD]-aldehyde) |  | 7.28 µM |  |  |  |  |  |  |  |  |  |  |  |  |  | 
COC(=O)[C@@H]1CCCN1C(=O)[C@@H](Cc1ccccc1)N(C)C(=O)[C@H](C)NC(=O)[C@H](CC(C)C)N(C)C(=O)CNC(=O)[C@@H]1CCCN1C(=O)[C@H](O)C(C)C (H-[dHiv]PG[NMeL]A[dNMeF]P-OMe) |  |  | Not Active | > 20 µM | > 20 µM | > 20 µM | > 20 µM | Active | > 20 µM |  |  |  |  |  |  | 
CC[C@H](C)[C@@H](OC(=O)CCc1ccccc1)C(=O)N1CCC[C@H]1C(=O)NCC(=O)N(C)[C@@H](CC(C)C)C(=O)N[C@@H](C)C(=O)N(C)[C@H](Cc1ccccc1)C(=O)N1CCC[C@H]1C(=O)OC (X2-PG[NMeL]A[dNMeF]P-OMe) |  |  |  | 7.81 µM | > 20 µM | 3.14 µM | 5.32 µM | Active | 3.22 µM | 50% |  |  |  |  |  | 
CC[C@H](C)[C@@H](OC(=O)/C=C\c1ccccc1)C(=O)N1CCC[C@H]1C(=O)NCC(=O)N(C)[C@@H](CC(C)C)C(=O)N[C@@H](C)C(=O)N(C)[C@H](Cc1ccccc1)C(=O)N1CCC[C@H]1C(=O)OC (X3-PG[NMeL]A[dNMeF]P-OMe) |  |  |  | 5.92 µM | > 20 µM | 2.71 µM | 5.76 µM | Active | 4.61 µM |  | 14.9 µM |  |  |  |  | 
CC[C@H](C)[C@@H](OC(=O)[C@H](Cc1ccccc1)N(C)C)C(=O)N1CCC[C@H]1C(=O)NCC(=O)N(C)[C@@H](CC(C)C)C(=O)N[C@@H](C)C(=O)N(C)[C@H](Cc1ccccc1)C(=O)N1CCC[C@H]1C(=O)OC (X4-PG[NMeL]A[dNMeF]P-OMe) |  |  |  | 10.5 µM | 6.11 µM | > 20 µM | > 20 µM | Active | 5.51 µM |  |  | 50% |  |  |  | 
CC[C@H](C)[C@@H](OC(=O)C#Cc1ccccc1)C(=O)N1CCC[C@H]1C(=O)NCC(=O)N(C)[C@@H](CC(C)C)C(=O)N[C@@H](C)C(=O)N(C)[C@H](Cc1ccccc1)C(=O)N1CCC[C@H]1C(=O)OC (X5-PG[NMeL]A[dNMeF]P-OMe) |  |  |  | > 20 µM | > 20 µM | > 20 µM | > 20 µM | Active | > 20 µM |  | 60 µM |  |  |  |  | 
CC[C@H](C)[C@@H](O)C(=O)N1CCC[C@H]1C(=O)NCC(=O)N(C)[C@@H](CC(C)C)C(=O)N[C@@H](C)C(=O)N(C)[C@H](Cc1ccccc1)C(=O)N1CCC[C@H]1C(=O)OC ({Hmp(2R,3S)}-PG[NMeL]A[dNMeF]P-OMe) | 22.1 µM | 50.3 µM | Not Active | > 20 µM | > 20 µM | > 20 µM | > 20 µM | Active | > 20 µM |  |  |  | Active | 101 µM | inactive | 8.98 µM
CC(C)C[C@H](NC(=O)[C@@H](NC(=O)N[C@@H](Cc1ccccc1)C(=O)O)C1CCNC(=N)N1)C(=O)N[C@H](C=O)Cc1ccccc1 (some centres not stated) [CHYMOSTATIN] |  |  |  |  |  |  |  |  |  |  |  |  |  | 0.00936 µM |  | 0.00031 µM
